In ChEMBL document CHEMBL4513216, “Probing the Open Global Health Chemical Diversity Library for Multistage-Active Starting Points for Next-Generation Antimalarials” (ACS Infect Dis, 2020):

Experiment: Toxicity liver stage against HepG2, at 10uM
Format: cell-based
Set-up: test concentration 10 uM, cell line HepG2-A16-CD81EGFP
Conditions: human, HepG2-A16-CD81EGFP cells; read-out: INHIBITION
Summary of the method: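 Uninfected HepG2-A16-CD81EGFP cells, 3 × 10^3 per well, 1536-well, plated on prespotted compound at 10 μM final, parasite-free screening media added to match infected plates; puromycin 10 μM positive, DMSO 0.5% negative; run in parallel with 48 h PbLuc assay at 37 °C, 5% CO2; viability by CellTiter-Glo luminescence, normalized to controls.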

| SMILES | cytotoxicity at 10 µM |
| --- | --- |
| CC(CN1CCOCC1)OC(=O)c1ccccc1Cl (configuration not stated) | -4.52% |
| CNC(=O)c1cc(C)n(-c2ccccc2)n1 | -0.142% |
| CCc1c(C)nc2n(c1=O)CC(C(=O)NCc1cccs1)CS2 (configuration not stated) | 15.2% |
| Cc1nc(N2CCOCC2)nc(C)c1NC(=O)Cc1ccc(Cl)cc1 | -4% |
| COCCn1c2c(ccc1=O)CC(N)CC2 (configuration not stated) | 9.77% |
| CN1CCCC2(C1)CN(C(=O)C1CCCCC1)CCO2 (configuration not stated) | 0.994% |
| Cc1cccc(CN2CCc3nnc(CN(C)C)n3CC2)n1 | -1.54% |
| N#Cc1cccc(N2CCCC3(CN(C(=O)NC4CC4)CCO3)C2)c1 (configuration not stated) | 12.1% |
| CC(C)C(=O)N1CCC12CCCN(C(=O)c1ccccc1)C2 (configuration not stated) | 6.8% |
| COCC(=O)N1CCn2c(Cn3cncn3)cnc2C1C (configuration not stated) | 0.53% |
| Cc1nnc([C@H]2C[C@@H]3CCN(Cc4cc(C)on4)C[C@H]3O2)[nH]1 | -5.03% |
| Cc1noc([C@H]2COC[C@H]3CN(C(=O)Cc4cccs4)C[C@H]32)n1 | 3.3% |
| COCCN1CC[C@H]2OCC[C@@H](C(=O)Nc3cccnc3)[C@@H]2C1 | 4.81% |
| CC(C)NC(=O)CC1(Cn2cnnn2)CCCCC1 | 9.54% |
| CNc1nc2c(s1)C(c1cc(Cl)ccc1F)CC(=O)N2 (configuration not stated) | 10.3% |
| Cc1c(S(=O)(=O)NCC(C)Cn2cc(Cl)cn2)cnn1C (configuration not stated) | 0.446% |
| Cn1cc(CN2CCC(c3ncc(Cl)cc3S(C)(=O)=O)CC2)cn1 | -0.83% |
| Clc1ccc(OCCc2cc(C3CCN(c4ncccn4)C3)n[nH]2)cc1 (configuration not stated) | 7.45% |
| CN1CCCC(c2cccc(-c3cccc(F)c3)n2)C1 (configuration not stated) | -2.4% |
| COCCC(=O)N1CCCC(c2n[nH]cc2C)C1 (configuration not stated) | -1.75% |
| O=C1CN(Cc2ccc3ccccc3n2)CCN1C1CCCC1 | -3.45% |
| CS(=O)(=O)Cc1cccc(CNS(=O)(=O)c2ccc(F)c(F)c2)c1 | 1.33% |
| Cc1nnc(CNC(C)c2cc(C)c(F)c(C)c2)s1 (configuration not stated) | -3.7% |

| SMILES | cytotoxicity at 10 µM |
| --- | --- |
| CCN(CC)C(=O)CCNC(=O)c1c[nH]c2ccc(OC)cc12 | 1.86% |
| O=C(CC1COCCN1C(=O)c1cscn1)c1ccccc1 (configuration not stated) | 6.24% |
| Cc1cc(CC(=O)NCC(O)COc2ccc(F)c(F)c2)no1 (configuration not stated) | -5.03% |
| Cc1cccc(CN2CCC(NCC3CNc4cc(C)nn4C3)CC2)c1 (configuration not stated) | 7.36% |
| CCc1cc(NCc2cccnc2N2CCCCC2)n2ncnc2n1 | 10.5% |
| NC(=O)C1CCN(CCc2ccc(NCc3ccsc3)cc2)CC1 | 0.867% |
| Cc1noc(C)c1CN(C)Cn1nccc1-c1cccnc1 | -0.532% |
| Cc1cnn(CC2CC2)c1NC(=O)c1cccnc1O | 6.62% |
| CC(c1nnc(-c2ccccc2)o1)N1CCc2cncnc2C1 (configuration not stated) | 8.59% |
| CCc1nn(C)c2[nH]nc(NC(=O)c3cccnc3NC(C)C)c12 | 3.07% |
| COc1ccc(CC2CCCN2CCCC#N)cc1 (configuration not stated) | -54.7% |
| O=C(CSCc1ccccn1)N(Cc1ccsc1)C1CC1 | -9.8% |
| CC(O)CNC(=O)NCCCN1CCN(c2ncccn2)CC1 (configuration not stated) | -48.8% |
| CCC(C)(NCC(=O)N(c1ccccc1)C(C)C)c1nc(C)cs1 (configuration not stated) | 10.9% |
| CC(C)c1cc(C(=O)N2CCN(Cc3ccsc3)CC2)n[nH]1 | 0.0711% |
| CN(Cc1cnccn1)C(=O)c1ccnc(OC2CCC2)c1 | 0.0711% |
| CCOC[C@@H]1CCC[C@@]12CN(Cc1nccs1)CCO2 | 1.77% |
| Cc1cc(N[C@H]2CN(CC(C)(C)N3CCOCC3)C[C@@H]2C2CC2)ncn1 | 2.03% |
| CCNC(=O)Cn1ncc(N(C)CCc2ccccc2)cc1=O | 5.69% |
| O=C(O)C1(n2cccn2)CCN(Cc2nc(-c3ccccc3)no2)CC1 | 6.74% |
| Cc1ccc(C2(O)CCN(Cc3nnc(-c4cccnc4)o3)CC2)nc1 | -7.77% |
| COCCN1CC2(CCCN(C(=O)NCc3ccccc3)C2)CCC1=O (configuration not stated) | -9.31% |
| CCC(=O)N1CCN(C(=O)CCn2cc(Cl)cn2)[C@H]2CS(=O)(=O)C[C@H]21 | -6.39% |

| SMILES | cytotoxicity at 10 µM |
| --- | --- |
| CNC(=O)CCN(C)c1nc(-c2ccncc2)nc2c1CCNC2 | -1.54% |
| O=C(CCn1ccccc1=O)N1CCN(Cc2cccc(Cl)c2)CC1 | -1.97% |
| CCN1CC(C(=O)N2CCN(CCn3cccc3)CC2)CC1=O (configuration not stated) | -3.64% |
| O=c1cc(-c2ccncc2)nc(-c2ccc(CN3CC[C@@H](O)C3)cc2)[nH]1 | 3.03% |
| CC(=O)NCC(=O)N(CCN1CCOCC1)Cc1ccco1 | -9.04% |
| CCNc1ncc(C(=O)N(C)Cc2nc3cc(Cl)ccc3[nH]2)cn1 | -44.3% |
| Cc1csc2c(=O)n(C(C)Cc3cccnc3)cnc12 (configuration not stated) | 9.98% |
| CCN(C)Cc1n[nH]c(=O)n1-c1cc(F)ccc1C | 11.4% |
| COc1cccc2c1OCC(C(=O)NCc1nc3c(s1)CCCC3)C2 (configuration not stated) | -43.3% |
| C[C@@H](N)C(=O)N1CCC(c2[nH]ncc2-c2ccccc2)CC1 | -3.81% |
| CCOCCn1c(=O)n(Cc2ccc(F)cc2)c2ncc(C(=O)O)cc21 | 0.902% |
| CC(C)c1cc(NC(CCO)c2ccccc2)n2nccc2n1 (configuration not stated) | -45.4% |
| CCN1CCc2[nH]cnc2C12CCN(C(=O)CCCn1cncn1)CC2 | -19.2% |
| O=C(Cc1cccc(O)c1)N1CCCC(OCc2cccnc2)C1 (configuration not stated) | 1.5% |
| CNC(=O)c1nc(Cn2ncc3ccccc3c2=O)no1 | 6.6% |
| CCC(C(=O)NCc1ccncc1)N(c1cccc(C)c1)S(C)(=O)=O (configuration not stated) | -5.88% |
| CC(C)C(=O)NCCNc1nccc(-c2cc(C(=O)O)ccn2)n1 | -24% |
| CCn1cnnc1CNC(=O)N1CCN(c2ccc(OC)cc2)CC1 | -1.62% |
| CCn1cnnc1CNC(=O)N1CCN(c2ccccc2O)CC1 | -1.47% |
| Cc1noc(C)c1CN(Cc1cccs1)C1CCS(=O)(=O)C1 (configuration not stated) | -0.375% |
| Cc1oc(-c2cccs2)nc1C(=O)N1CCCC1Cn1cccn1 (configuration not stated) | -7.22% |
| CCCc1n[nH]c(C2CN(C(=O)c3cncnc3C)CCO2)n1 (configuration not stated) | -12.9% |
| CC(C)c1nn(C)c(N(C)C)c1CNCCC(=O)NC1CCCCC1 | -2.89% |

| SMILES | cytotoxicity at 10 µM |
| --- | --- |
| CC1CN(C)CCN1CC(=O)NCCOc1ccc(Cl)cc1 (configuration not stated) | -8.69% |
| Cc1ccc(C(=O)NS(=O)(=O)c2ccccc2Cl)c(=O)[nH]1 | -8.81% |
| Cn1ccc(C(=O)N2CCN(c3ccccn3)CC2)cc1=O | -9.43% |
| O=C(CCOc1ccccc1F)N1CCCC(n2cncn2)C1 (configuration not stated) | -1.22% |
| Cc1ccccc1OCCCC(=O)N1CCCC(n2cncn2)C1 (configuration not stated) | -4.36% |
| O=C(c1cccnc1N1CCOCC1)N1CCCC(n2cncn2)C1 (configuration not stated) | -3.37% |
| CC(=O)c1ccc(OCC(=O)NS(=O)(=O)c2cccnc2)cc1 | -18% |
| N#Cc1cn(C2CC2)c(=O)n(CC(O)c2ccc(F)cc2)c1=O (configuration not stated) | 2.37% |
| O=C(Nc1cn[nH]c1)c1ccncc1 | -6.01% |
| CN(Cc1ccncc1)C(=O)NC1CCCN(c2ncccn2)C1 (configuration not stated) | -14% |
| Cn1cnnc1C1CCN(C(=O)c2cc3c(s2)CCCC3)CC1 | -19% |
| O=C(c1cnc2c(cnn2C2CCCC2)c1)N1CCCSCC1 | -9.3% |
| CCc1nccn1CC1CCCN1S(=O)(=O)Cc1ccccc1 (configuration not stated) | -13.4% |
| Cc1cnc(CN2CCCC(c3cc(C)[nH]n3)C2)cn1 (configuration not stated) | 0.802% |
| Cc1cc(OCC(=O)N2CCCC(c3noc(C(C)C)n3)C2)no1 (configuration not stated) | -4.56% |
| CC(C)(C)n1ncc2c1CCCC2NCc1cccc2c1OCCO2 (configuration not stated) | -2.69% |
| COc1ccc(N(C)Cc2nc3c(cnn3C)c(=O)[nH]2)cc1OC | -10.7% |
| Cc1cnn(CC2CCCCN2C(=O)Cc2cccc(F)c2)c1 (configuration not stated) | -10.7% |
| CCNc1cc2c(nn1)CCN(C(=O)c1cc(C)n(C3CC3)c1C)C2 | -0.282% |
| Cc1ccc(-c2nc(CN3CCCC(C(=O)N(C)C)C3)cs2)o1 (configuration not stated) | -14% |
| O=C(c1ccnc(-n2ccnc2)c1)N1CCCC(n2cccn2)C1 (configuration not stated) | 1.21% |
| COCCNC(=O)CN1CCCC1c1c(C)nn(C)c1Cl (configuration not stated) | -0.185% |
| c1ncn(CC2CN(CCCOc3ccc4c(c3)OCO4)CCO2)n1 (configuration not stated) | -1.85% |

| SMILES | cytotoxicity at 10 µM |
| --- | --- |
| Cc1ccc(N2CCCC(NCc3sccc3C)C2)nn1 (configuration not stated) | -3.8% |
| CCc1nccn1C1CCCN(C(=O)c2cccc3c2OCO3)C1 (configuration not stated) | -8.87% |
| O=C(NCCNc1ncccn1)C1CC(=O)N(CC2CC2)C1 (configuration not stated) | -14% |
| Cc1cnc(C(=O)NC(COCC(C)C)c2ccco2)cn1 (configuration not stated) | -19.6% |
| O=C(NCCN1CCCCC1)c1scnc1Cl | -7.69% |
| Cc1cc(C)n(C2CCCN(C(=O)c3c(C)c(C)n[nH]c3=O)C2)n1 (configuration not stated) | 3.18% |
| COc1ccccc1CNC(=O)N1CCCC(NS(C)(=O)=O)C1 (configuration not stated) | 5.05% |
| CC1CCN(c2cncc(CCC3CCCN3)n2)CC1 (configuration not stated) | 4.52% |
| O=C1CCC2(CCC(NC(=O)NCc3cccnc3)CC2)N1 (configuration not stated) | -5.25% |
| COc1nc2cc(C)ccc2cc1CN(C)Cc1cc(C)[nH]n1 | 4.3% |
| CN(C)CC1COCCN1C(=O)C1(c2cccs2)CCCC1 (configuration not stated) | -9.52% |
| CC(C)OCc1nn(C)c2c1CN(Cc1cccs1)CC2 | -99.5% |
| CN(C)CCOCc1nnc2n1CCN(CC1CC1)CC2 | -4.87% |
| CCOCC1CN(C(=O)c2cc(C)oc2C)Cc2c1cnn2C (configuration not stated) | 9.64% |
| NC(=O)C1CNCCN1C(=O)COc1ccccc1 (configuration not stated) | 1.6% |
| Cc1nc(CN2CC3(CCN(c4cnccn4)C3)CC2=O)cs1 (configuration not stated) | 1.36% |
| CCN1CC[C@@]2(C(=O)Nc3ccccc3)CCN(S(C)(=O)=O)CC[C@@H]12 | 7.14% |
| COC[C@]12COC[C@H]1CN(Cc1ccc3c(c1)OCO3)C2 | -108% |
| CCO[C@@H]1CC[C@H]2[C@H]1OCCN2Cc1ccoc1 | -96.9% |
| Cn1cc(-c2cnc(N3CCOCC3)nc2)cc1C(=O)NCCO | 7.15% |
